# MC4R antagonist = MC4R antagonists of cAMP signaling, primary screen, cell-based, TR-FRET, antagonist arm of biased-ligand search; Melanocortin receptor 4 (Homo sapiens), P32245; MC4R-expressing cells, MTII-stimulated cAMP, LANCE TR-FRET; inhibition, % at 6.5 µM; hit rate 0.48% among 360,000;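 active = inhibition above its plate's cutoff, the mean of tested wells on that plate plus 3 SD, cut at about 29% in these data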;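 note: 0% = Melanotan II alone and 100% = Melanotan II plus saturating MCL0020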
# Target sequence (P32245 whole entry, looked up): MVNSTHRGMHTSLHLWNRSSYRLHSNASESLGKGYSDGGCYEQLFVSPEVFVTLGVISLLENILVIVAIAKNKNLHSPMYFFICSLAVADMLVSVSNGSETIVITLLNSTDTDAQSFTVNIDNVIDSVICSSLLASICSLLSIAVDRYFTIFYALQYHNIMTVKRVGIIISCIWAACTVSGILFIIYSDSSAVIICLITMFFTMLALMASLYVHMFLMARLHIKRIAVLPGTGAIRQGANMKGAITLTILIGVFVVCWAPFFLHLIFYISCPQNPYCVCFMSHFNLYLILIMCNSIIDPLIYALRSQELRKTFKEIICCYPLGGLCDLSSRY
#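 Material: human MC4R-expressing U2OS cells. Probe or stimulus: Melanotan II challenge. Dosing: 6.5 µM single dose. Times: 30-min compound, 1-h challenge, 1-h detection, room temperature. Technique: TR-FRET with Eu-cAMP and labeled anti-cAMP, 671 nm. Replication: singlicate.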
# MPTP block = mitochondrial permeability transition pore inhibitors, primary screen, biochemical, isolated mouse mitochondria, absorbance; AID 602449, 2012; inhibition, % at 10 µM; Ca2+ swelling absorbance, 30 min; hit rate 1.4% among 360,000;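 active = inhibition of 50% or more, scaled per plate between neutral and stimulator controls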;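 note: 0% = DMSO wells given calcium and 100% = 1 mM EGTA wells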
# ATG4B inhibitor = ATG4B protease inhibitors, primary screen, biochemical, fluorescence, uHTS. ATG4B cleavage of LC3-PLA2, NBD-HPC fluorescence, 1 h. Cysteine protease ATG4B (Homo sapiens), Q9Y4P1. hit rate 0.51% among 340,000. inhibition, % at 8.33 µM. AID 504462, 2011; in the data active = inhibition above about 40%
# Target sequence (Q9Y4P1 whole entry, looked up): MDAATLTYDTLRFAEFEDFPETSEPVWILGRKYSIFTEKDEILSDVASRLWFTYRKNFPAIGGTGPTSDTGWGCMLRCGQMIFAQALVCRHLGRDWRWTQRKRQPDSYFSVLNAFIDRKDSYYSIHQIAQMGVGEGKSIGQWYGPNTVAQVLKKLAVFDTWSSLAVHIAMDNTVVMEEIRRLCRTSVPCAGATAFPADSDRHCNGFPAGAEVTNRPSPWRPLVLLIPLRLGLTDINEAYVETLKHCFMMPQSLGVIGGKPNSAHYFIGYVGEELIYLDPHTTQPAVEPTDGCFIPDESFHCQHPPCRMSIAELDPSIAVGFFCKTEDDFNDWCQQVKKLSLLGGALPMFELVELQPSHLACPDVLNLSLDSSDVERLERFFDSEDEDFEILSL
# MC4R barr agon = MC4R agonists recruiting beta-arrestin, primary screen, cell-based, luminescence, agonist arm of biased-ligand search | U2OS MC4R beta-arrestin complementation; percent of melanotan II response, DMSO zero | hit rate 0.98% among 360,000 | activation, % at 8.9 µM;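 active = activation above a per-plate cutoff, the mean activation of sample wells on that plate plus 3 SD, cut at about 8% in these data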
# SMARCA2 activ = SMARCA2 (BRM) function activators, primary screen, cell-based, luminescence, high throughput; hit rate 1% among 370,000; activation, % at 9.1 µM; MG213 cells, MMTV-luciferase reporter, dexamethasone, overnight; AID 652017, 2013; in the data active = activation above about 7.8%;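 note: 0% = vehicle wells and 100% = reference activator wells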
# MC4R barr conf = MC4R beta-arrestin agonists, retest, confirmation, cell-based, luminescence, U2OS; shares compounds with MC4R barr agon; U2OS MC4R beta-arrestin recruitment; scaled DMSO 0%, Melanotan II 100%; activation, % at 8.9 µM; hit rate 31% among 2,400;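 active = mean activation across replicates above the hit cutoff set in the earlier primary screen, cut at about 8% in these data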
# MOR DOR agonist = agonists of MOR-DOR heterodimerization, counter-screen for MC4R biased agonist project, cell-based, luminescence; shares compounds with MC4R barr agon; activation, % at 9.2 µM; hit rate 5.8% among 2,400; U2OS PathHunter beta-arrestin, beta-gal luminescence; percent of deltorphin B response, DMSO zero;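 active = mean activation across replicates exceeds the hit threshold derived in the earlier primary screen, cut at about 18% in these data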;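 note: 100% = deltorphin B at 0.9 µM final and 0% = DMSO alone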
# MPTP counter = fluorescence retest of MPTP screen hits in isolated mitochondria, single concentration. shares compounds with MPTP block. membrane potential, Rhodamine 123 fluorescence. inhibition, % at 10 µM. hit rate 78% among 5,000; in the data active = inhibition above about 22%;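 note: 0% = DMSO vehicle and 100% = positive control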
# MPTP abs DR = mitochondrial permeability transition pore inhibitors, dose response, biochemical, absorbance, uHTS hits; shares compounds with MPTP block; isolated mitochondria swelling; IC50, µM; hit rate 58% among 780; in the data active = IC50 below about 20 µM
# MPTP counter DR = fluorescent counter-screen in isolated mitochondria, dose response, counter-screen for MPTP inhibitor project, biochemical, fluorescence, uHTS hits | AID 651564, 2012 | isolated mitochondria counterscreen, fluorescence read-out | shares compounds with MPTP block | IC50, µM | hit rate 49% among 780; in the data active = IC50 below about 80 µM
# SMARCA2 conf = SMARCA2 (BRM) function activators, confirmation, cell-based, luminescence, triplicate; shares compounds with SMARCA2 activ; MG213 cells, MMTV-luciferase with dexamethasone, overnight; MG213 cells expressing E1A, Rb sequestered; DMSO wells 0%, reference activator 100%; activation, % at 9.1 µM; hit rate 30% among 3,500;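 active = activation above its plate's cutoff, the mean activation of tested wells plus 3 SD, cut at about 7.9% in these data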
# VP16 Luc act = GAL4-VP16 luciferase reporter activation, counter-screen for SMARCA2 (BRM) activator project, cell-based, pG5luc, luminescence, high throughput | shares compounds with SMARCA2 activ | HEK293 GAL4-VP16 pG5luc reporter; scaled: DMSO wells 0%, SAHA wells 100% | activation, % at 9.1 µM | hit rate 41% among 3,500 | AID 686939, 2013;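 active = activation above the solvent-only control well mean plus 3 SD, averaged across control plates, cut at about 5.2% in these data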
# Active calls of the source: *; i = inactive; . = not tested or not shown; ! = not active in a repeat. Shown are actives, neighbours in structure and some others; about 4.1% of the full set was active somewhere.
SMILES,MC4R antagonist,MPTP block,ATG4B inhibitor,MC4R barr agon,SMARCA2 activ,MPTP counter,others
CCCC(C)C(=O)NC1CCCCN(Cc2ccc(C)cc2)C1=O (centres undefined),.,.,.,.,-3.1,.,
NC(=O)c1ncn([C@@H]2O[C@H](C(=O)N[C@H](Cc3c[nH]c4ccccc34)C(=O)N3CCN(C(=O)C4CC4)CC3)[C@@H](O)[C@H]2O)n1,.,.,.,.,-4.2,.,
N#Cc1cccc(C#N)c1Oc1ccc(S(=O)(=O)Nc2ccc(Cl)cc2)cc1,8.9,76.9*,0.5,0.8,-3.4,44.9*,
CCOc1ccc(CCNC(=O)CCS(=O)(=O)c2ccc(C)cc2)cc1OCC,-1.6,-0.2,-1.9,-0.9,-1.4,.,
COC(=O)[C@]12C[C@H](CC(=O)NCc3ccc(C)o3)C(=O)N(Cc3cccc4ccccc34)C1=C[C@H](COCc1ccccc1)O[C@@H]2C,.,.,.,.,-4.0,.,
CN(C)c1ccc(C(=O)NCCc2ccccc2-c2ccccc2CCC(=O)NCc2ccccc2)cc1,.,.,.,.,-1.4,.,
COC(=O)[C@]12C[C@H](CC(=O)NCc3cccc(C(F)(F)F)c3)C(=O)N(Cc3cccc4ccccc34)C1=C[C@H](C(C)(C)C)O[C@@H]2C,.,.,.,.,-3.5,.,
O=C(CN1c2ccccc2Sc2ccccc21)NNC(=O)Nc1ccc(Cl)c(Cl)c1,5.4,51.9*,-3.0,23.3*,-3.7,22.4*,MC4R barr conf=6.2;MOR DOR agonist=1.3
CC(CNC(=O)COc1ccccc1)OC(=O)Nc1ccc(Cl)c(Cl)c1 (centres undefined),-2.9,89.0*,-12.3,-1.8,-4.8,88.0*,
CCCCNS(=O)(=O)CC1NCCc2ccccc21 (centres undefined),.,.,.,.,-1.9,.,
CN(C)C=Nc1ccc(Cn2cnc3nc4ccc(Cl)cc4cc3c2=O)cc1,.,.,.,.,-4.8,.,
Cc1ccc(S(=O)(=O)n2ccc(-c3c(-c4ccc(F)cc4)noc3C)n2)cc1,.,.,.,.,-3.0,.,
CCOc1ccc(S(=O)(=O)NCc2ccncc2)cc1,4.9,99.4*,-3.6,0.6,-6.5,84.5*,
NCCCCCCNS(=O)(=O)c1cccc2c(Cl)cccc12,-1.7,108.1*,-1.4,-0.2,-5.7,-7.0,MPTP abs DR=7.44*;MPTP counter DR=46.5*
C#CCNC(=O)C[C@H]1C[C@@]2(C(=O)OC)C(=C[C@H](C(C)(C)C)O[C@@H]2C)N(Cc2ccccc2)C1=O,.,.,.,.,-1.2,.,
COc1ccc(CNC(=O)N(C)C[C@@H]2OCc3ccccc3-c3c(n(C)c4ccccc34)C(=O)N([C@@H](C)CO)C[C@@H]2C)cc1,.,.,.,.,-3.6,.,
Cc1ccc(NC(=O)COc2ccc(N(C)C(=O)C(C)(C)C)cc2)cc1S(=O)(=O)N1CCCCC1,9.5,92.7*,-19.3,-1.2,-6.2,100.2*,
CCCOC(=O)c1cccc(Nc2nc(-c3cccnc3)nc3ccccc23)c1,20.6,65.7*,-6.6,26.2*,0.3,73.2*,MC4R barr conf=16.9*;MOR DOR agonist=11.4
O=C(NCc1csc2ccccc12)Nc1cc(Cl)cc(Cl)c1,13.9,86.5*,9.4,16.1*,0.2,75.6*,MC4R barr conf=-0.9;MOR DOR agonist=3.9
CN(C)C(CNc1ccc(C(F)(F)F)cc1[N+](=O)[O-])c1ccccc1 (centres undefined),12.9,61.5*,-3.4,1.9,-0.2,1.4,MPTP abs DR=>100;MPTP counter DR=>80
NC(=S)NN=C1c2cc(Cl)ccc2-c2c1cc(Cl)cc2[N+](=O)[O-],-2.4,92.7*,2.1,-1.5,.,73.9*,
Clc1ccc2c(c1)C(N1CCNCC1)Cc1ccccc1S2 (centres undefined),-7.3,83.4*,-4.3,10.3*,.,-6.6,MC4R barr conf=18.6*;MOR DOR agonist=22.7*
NC(=O)c1sc2nc3c(c(-c4ccco4)c2c1N)CCCC3,9.0,-1.0,13.1,-0.3,-6.1,.,
COc1ccc(C)cc1NCc1cc(=O)oc2cc(-c3ccccc3)c(O)cc12,7.2,93.6*,3.1,13.0*,-0.3,56.5*,MC4R barr conf=1.6;MOR DOR agonist=4.0
Cc1ccc(NC(=O)CSc2ncnc3ccccc23)cc1S(=O)(=O)N1CCCCCC1,10.3,62.1*,-4.1,-0.6,-3.1,81.0*,
SMILES,MC4R antagonist,MPTP block,ATG4B inhibitor,MC4R barr agon,SMARCA2 activ,MPTP counter,others
Fc1cccc(Nc2nc(-c3ccncc3)nc3ccccc23)c1,26.8,84.6*,5.4,11.9*,0.6,85.2*,MC4R barr conf=1.2;MOR DOR agonist=6.4
C#CCN(C)CC/C=C1\c2ccccc2CSc2ccccc21,1.6,33.1,-14.9,5.0,-4.0,.,
CC1CCC(NC(=O)c2cccc(S(=O)(=O)N3CCN(c4ccccc4)CC3)c2)CC1 (centres undefined),16.2,76.4*,-0.5,-1.9,-1.2,18.0,MPTP abs DR=i;MPTP counter DR=>80
CC1CCC2(CC1)CCN(CCCOC(=O)Nc1cccc(F)c1)C2=O (centres undefined),.,.,.,.,-4.4,.,
COc1ccc(Cl)cc1-c1cc(C(=O)NCc2cc(C(F)(F)F)cc(C(F)(F)F)c2)[nH]n1,10.4,4.7,.,6.1,-3.1,.,
COC(=O)c1cc2c(c3c4ccccc4n(S(=O)(=O)c4ccc(OC)cc4)c13)C(=O)N(Cc1ccc(N(C)C)cc1)C2,.,.,.,.,-7.7,.,
CCC(C)c1ccc2oc(-c3ccc(NC(=O)Cn4cnc5c(=O)n(C)c(=O)n(C)c54)cc3)nc2c1 (centres undefined),23.8,84.1*,-8.4,14.1*,0.0,-8.4,MC4R barr conf=8.6*;MPTP abs DR=i;MPTP counter DR=41.4*
CCCCc1c(-c2ccccc2OC)ncn1Cc1c(Cl)cccc1Cl,.,.,.,.,-2.6,.,
CCOc1cccc(N)c1,6.5,-3.2,-1.7,0.0,.,.,
COC(=O)c1cc2c(c3c4cc(OC)ccc4n(S(=O)(=O)c4ccc(OC)cc4)c13)C(=O)N(Cc1ccco1)C2,.,.,.,.,1.1,.,

# Screening results as filed in PubChem.
